Screening data deposited in PubChem BioAssay by several laboratories.
A selection: hits, their analogues and other compounds. The true share with any hit is near 1.8%.
PAD4 FP inh = human PAD4 inhibitors, primary screen, biochemical, fluorescence polarization, 1536-well format; Protein-arginine deiminase type-4 (Homo sapiens), Q9UM07; inhibition, % at 6.36 µM; hit rate 0.41% among 330,000; recombinant PAD4, RCA probe fluorescence polarization;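 active = percent inhibition above a cutoff equal to the mean of all tested compounds plus 3 SD, cut at about 15% in these data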;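 also: 0% = PAD4 with RCA probe and DMSO and 100% = probe without PAD4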
GSTO1 inh = inhibitors of recombinant GSTO1, primary screen, counter-screen for RBBP9 inhibitor project, biochemical, fluorescence polarization; inhibition, % at 5.96 µM; hit rate 1.1% among 300,000; activity-based probe fluorescence polarization;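 active = inhibition above the campaign mean inhibition plus 3 SD, cut at about 35% in these data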;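 also: 0% = GSTO1-1 with DMSO and 100% = wells lacking GSTO1-1 enzyme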
Target sequence (P78417 whole entry, looked up): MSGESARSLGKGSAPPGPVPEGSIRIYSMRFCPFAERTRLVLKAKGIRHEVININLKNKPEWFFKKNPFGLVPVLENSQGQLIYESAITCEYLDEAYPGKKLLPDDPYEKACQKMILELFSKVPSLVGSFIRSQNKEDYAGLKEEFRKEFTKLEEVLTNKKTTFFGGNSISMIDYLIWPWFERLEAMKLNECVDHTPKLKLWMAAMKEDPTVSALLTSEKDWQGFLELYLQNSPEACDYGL
TDP2 absorb = human TDP2 enzyme inhibitors, primary screen, biochemical, epi absorbance, recombinant enzyme. Tyrosyl-DNA phosphodiesterase 2 (Homo sapiens), O95551. T5PNP hydrolysis, p-nitrophenol absorbance 415 nm. inhibition, % at 12.8 µM. hit rate 0.34% among 370,000. AID 720702, 2013;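 active = inhibition above the mean of all tested compounds plus 3 SD, set per campaign, cut at about 25% in these data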;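 also: 0% = DMSO with enzyme and 100% = buffer with substrate but no TDP2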
Target sequence (O95551 whole entry, looked up): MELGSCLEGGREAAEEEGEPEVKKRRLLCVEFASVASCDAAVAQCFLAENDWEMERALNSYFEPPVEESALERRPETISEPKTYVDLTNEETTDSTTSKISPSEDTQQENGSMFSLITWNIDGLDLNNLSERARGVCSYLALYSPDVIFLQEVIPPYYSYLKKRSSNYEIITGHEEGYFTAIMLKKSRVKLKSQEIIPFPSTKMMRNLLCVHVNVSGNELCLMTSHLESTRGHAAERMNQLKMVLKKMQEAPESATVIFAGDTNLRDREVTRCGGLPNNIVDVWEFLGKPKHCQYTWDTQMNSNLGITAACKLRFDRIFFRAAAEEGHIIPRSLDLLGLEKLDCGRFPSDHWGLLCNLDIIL
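Assay system: Recombinant human TDP2 | Quantity: 120 nM TDP2 per well | Incubation: 2 h at 37 °C | Signal: Epi absorbance | Evaluation: Percent inhibition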
Apaf-1 inh = inhibitors of human Apaf-1 apoptosome, primary screen, biochemical, DEVD-Rh110 fluorescence, uHTS; inhibition, % at 20 µM; AID 489030, 2010; Apoptotic protease-activating factor 1 (Homo sapiens), O14727; reconstituted apoptosome caspase-3 activity; hit rate 0.71% among 330,000; active = inhibition of at least 40% at 20 µM;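 also: plate controls were DMSO wells for no effect and DEVD-CHO caspase inhibitor wells for full effect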
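System: reconstituted apoptosome with Apaf-1, cytochrome c, caspase-9, procaspase-3, dATP; Signal: Rh110 fluorescence intensity; Schedule: 30 min compound preincubation, 50 min activation, room temperature; Reagent: cytochrome c trigger plus (Z-DEVD)2-Rh110 caspase-3 substrate.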
CTSL1 counter = Fasciola hepatica cathepsin L1 inhibitors, primary screen, counter-screen for PFM18AAP inhibitor project, biochemical, QFRET, fluorogenic peptide substrate; recombinant F. hepatica cathepsin L1, Z-Leu-Arg-MCA fluorescence; inhibition, % at 5.96 µM; hit rate 0.49% among 300,000;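 active = inhibition above the mean of all tested compounds plus 3 SD, set per screening campaign, cut at about 17% in these data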;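 also: 0% = plate median of test compound wells and 100% = 1 µM Z-Phe-Ala-diazomethylketone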
TDP2 confirm = human TDP2 enzyme inhibitors, retest, confirmation, biochemical, epi absorbance, recombinant enzyme | hit rate 22% among 1,100 | absorbance read-out | AID 743263, 2014 | inhibition, % at 12.8 µM | shares compounds with TDP2 absorb; in the data active = inhibition above about 25%;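 also: 0% = vehicle with enzyme and 100% = no enzyme buffer only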
Starred values were filed as active, the others as inactive; · = not tested or not shown.

SMILES | PAD4 FP inh | GSTO1 inh | TDP2 absorb | Apaf-1 inh | CTSL1 counter | TDP2 confirm
O=C(c1ccc(Cl)cc1)N1CCC(Oc2cccnc2)CC1 | · | · | 5.0 | · | · | ·
O=[N+]([O-])c1ccc(COc2cccc(CO)c2)cc1 | · | · | -5.4 | · | · | ·
COc1cccc2c1-c1c(C(=O)O)cccc1C2=O | 8.0 | 5.6 | 6.9 | 1.9 | 4.6 | ·
CC(C)N(Cc1ccccc1)C(=S)NC(=O)C1(C)CC1(Cl)Cl (stereo not given) | -3.3 | -9.8 | 25.5* | -2.6 | 0.2 | 4.8
CC1OC2CC(=O)OC2C2=C1C(=O)c1c(O)cccc1C2=O (stereo not given) | · | · | 41.9* | · | · | 44.4*
O=C(COC(=O)c1ccccc1SCC(=O)N1CCCC1)NC1CCCCC1 | 1.9 | -8.1 | 26.0* | -1.1 | -0.7 | 4.3
CCOC(=O)C1CCN(c2cc3c(cc2NC(=O)c2ccccc2Br)n(C)c(=O)n3C)CC1 | -0.5 | -2.7 | 25.8* | 10.1 | 7.3 | -0.5
CCN(CC)C(=O)CSc1nnc(-c2ccccn2)n1C | · | · | 3.8 | · | · | ·
CCc1cc(C(=O)N/N=C/c2ccc(O)cc2)c2ccccc2n1 | 3.0 | 6.8 | 6.3 | 5.7 | 4.1 | ·
O=C1COc2ccccc2C(c2nnnn2-c2ccc3ccccc3c2)N1C1CC1 (stereo not given) | · | · | 7.8 | · | · | ·
CN1CCN(CC(=O)Nc2nc3ccccc3s2)CC1 | 3.8 | 5.1 | 25.1* | 1.4 | 0.3 | 3.0
Cc1[nH][nH]c(=O)c1C(c1ccc(-c2ccc(Cl)c(C(=O)O)c2)o1)c1c(C)[nH][nH]c1=O | · | · | 50.9* | · | · | -4.8
COc1ccccc1/C=C/C(=O)OCC(=O)Nc1ccc(Cl)cn1 | -3.5 | 0.7 | 29.1* | 6.6 | -15.1 | -1.4
CCN(C(=O)/C=C/c1ccc(OC)cc1)C1CCS(=O)(=O)C1 (stereo not given) | -1.6 | 0.3 | 7.3 | 0.8 | -3.4 | ·
COc1cccc(CN(C)C(=O)c2cccc(S(=O)(=O)NCc3ccccc3)c2)c1OC | -0.1 | 9.3 | -6.3 | 11.1 | 1.2 | ·
CCOC(=O)c1cc2c(ccn2C)n1Cc1ccccc1C | -3.5 | 2.2 | 26.0* | -3.6 | 0.8 | -14.8
O=C(O)COc1ccccc1C=NNC(=O)Cc1cc(=O)[nH][nH]1 | · | · | -3.0 | · | · | ·
Clc1ccccc1N=Nc1ccccn1 | · | · | 42.2* | · | · | 26.9*
CCOC(=O)c1c(C)oc2c1c(C=NCC1CCCO1)c(O)c1ccccc12 (stereo not given) | · | · | 28.8* | · | · | 11.1
O=S(=O)(Nc1c(O)ccc2ccccc12)c1ccc(F)cc1 | -15.9 | 32.7 | 24.9* | 6.6 | -5.7 | -2.7
O=C(O)CN1C(=O)/C(=C\c2cc(Br)ccc2OCc2ccc(Cl)cc2)SC1=S | · | · | 26.0* | · | · | 17.4
COc1cc(NC(C)=O)c2ncccc2c1NC(C)=O | -1.6 | -5.8 | -8.6 | -1.7 | -2.9 | ·
Cn1c(-c2ccccc2)cnc1NCc1ccccc1 | -2.4 | 3.7 | 29.2* | -3.1 | 1.0 | -4.9
Cc1cc(C)c(C#N)c(N2CCN(c3ccccc3F)CC2)n1 | -3.2 | 2.5 | -9.8 | 8.9 | 1.6 | ·
Brc1ccccc1OCCN1CCOCC1 | -1.1 | 1.1 | 25.6* | -11.8 | -4.0 | 3.5
SMILES | PAD4 FP inh | GSTO1 inh | TDP2 absorb | Apaf-1 inh | CTSL1 counter | TDP2 confirm
FC(F)(F)c1ccccc1NC(=S)Nc1cccc2cnccc12 | · | · | 23.2 | · | · | ·
O=C(CCn1c(=O)oc2ccc(Cl)cc21)N1CCN(c2ccccc2)CC1 | 8.9 | 4.6 | 24.9* | 2.1 | 0.7 | -0.6
CC(C)C1NC2(C(=O)c3ccccc3C2=O)C2C(=O)N(c3ccc(F)cc3)C(=O)C12 (stereo not given) | -8.7 | 2.4 | 40.0* | 5.0 | -2.4 | 1.6
O=C(CSc1nnc(Cc2cccs2)n1-c1ccccc1)Nc1ccccc1-c1ccccc1 | · | · | 2.2 | · | · | ·
O=C(NCCCO)NC12CC3CC(CC(C3)C1)C2 | -3.2 | 10.9 | 1.1 | -6.7 | -3.7 | ·
O=S(=O)(c1ccc(S(=O)(=O)N2CCC(O)CC2)cc1)N1CCCC1 | -4.7 | 0.3 | 24.9* | 0.7 | -1.4 | 1.7
CSc1ccc(CN(C)CC(=O)Nc2c(F)cccc2F)cc1 | -3.8 | 15.6 | 28.7* | 1.4 | 1.7 | 19.8
COC(=O)c1ccc(C(c2c(C)[nH][nH]c2=O)c2c(C)[nH][nH]c2=O)cc1 | -17.3 | 9.2 | -4.8 | 11.6 | -1.2 | ·
O=C(NC1CCCCN(Cc2ccc(Cl)cc2)C1=O)c1ccc(Cl)cc1Cl (stereo not given) | · | · | 0.9 | · | · | ·
Cc1nnc(N/N=C/c2ccc([N+](=O)[O-])cc2)n1N | 5.3 | -0.8 | 55.1* | -32.0 | -2.1 | 0.1
CCOC(=O)c1c(C)[nH]c(C(=O)CN2CC(C)OC(C)C2)c1C (stereo not given) | 0.2 | -2.9 | 28.9* | 5.7 | 6.3 | 1.4
Cc1ccccc1S(=O)Cc1ccc(C(=O)N2CCN(C(=O)c3ccco3)CC2)o1 (stereo not given) | 0.1 | 7.0 | 39.3* | -9.3 | 0.9 | -3.1
O=C1Nc2cc(Cl)c(Cl)cc2N(O)N1c1ccc(Cl)cc1 | -6.8 | -5.6 | 8.9 | -21.3 | -0.8 | ·
C[C@@H]1CCCCO[C@H](CN(C)C(=O)C2CCCCC2)[C@@H](C)CN([C@H](C)CO)C(=O)c2cc(NS(=O)(=O)c3cccs3)ccc2O1 | · | · | 3.1 | · | · | ·
COC(=O)[C@]12C[C@H](CC(=O)NCc3cccs3)C(=O)N(Cc3ccc(Cl)cc3Cl)C1=C[C@H](C(C)C)O[C@@H]2C1CC1 | · | · | -5.1 | · | · | ·
CC1CCN(CCCNC(=O)c2ccc(CS(=O)(=O)Cc3ccc(Cl)cc3)o2)CC1 | 0.6 | 4.0 | 27.1* | 6.1 | 5.5 | -7.9
O=S(=O)(c1cccs1)N1CCCc2nc(-c3ccc(F)cc3)ccc21 | · | · | 0.6 | · | · | ·
COC(=O)C1=C(C)N(Cc2ccc(C(F)(F)F)cc2)C(=NCc2ccccc2C(F)(F)F)NC1c1ccc(C(F)(F)F)cc1 (stereo not given) | · | · | 0.1 | · | · | ·
O=C(Nc1cccnc1)c1cccc(S(=O)(=O)N2CCc3ccccc32)c1 | 1.4 | 5.5 | -13.3 | 7.2 | 1.2 | ·
COC(=O)CCCC1=CC2=C(c3ccccc3)C(=O)C(C)(OC(=O)C3CCCC3)C(=O)C2=CN1C1CC1 (stereo not given) | -3.2 | 29.2 | 8.2 | 16.6 | 0.6 | ·
N#CC(C#N)=C1NC(N)=C(C#N)C(c2ccccc2)=C1C#N | 3.2 | -4.6 | 31.6* | 5.1 | 2.9 | 28.7*
COc1cc(/C=N/NC(=O)Cc2nnc(NC(=O)c3ccccc3)s2)ccc1O | 0.1 | 3.5 | 28.9* | -2.5 | 0.1 | 3.1
N/C(=N\N=C\c1ccc(Br)o1)c1nonc1N | 2.8 | -5.4 | 30.5* | 3.7 | 3.9 | -0.9
O=C(O)Cc1ccc(-c2ccccc2-c2ccccc2)cc1 | 0.6 | 8.6 | -9.1 | 3.3 | -3.0 | ·
COc1ccc(C(=O)C(=O)N2CCN(C(=O)c3ccccc3C(F)(F)F)CC2)cc1OC | · | · | 3.3 | · | · | ·
